Assay results taken from PMC11557630 (Targeted Oncology, 2024).

Assays:
cell kill activity = conditions: preclinically determined; no reference given; cited from earlier work
[1] = test system: patients with relapsed extensive-stage SCLC; test: Safety and tolerability; format: in vivo, human; conditions: part B SCLC cohort
In short: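 Oral adavosertib 200 mg once daily on days 1–3 and 8–10 of a 21-day cycle, plus continuous oral olaparib 200 mg twice daily. AEs were graded by CTCAE v4.03 and assessed by physical examination, vital signs (blood pressure, pulse, body temperature) and laboratory parameters, from enrollment through post-treatment follow-up. Safety data were summarized descriptively.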

[2] = test system: patients with refractory solid tumors; test: Safety and tolerability; format: in vivo, human; conditions: for Patients with AEs causally related to adavosertib: 12 patients
In short: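 Open-label, multicenter escalation: oral adavosertib 175 mg twice daily on a 3-days-on/4-days-off schedule, plus continuous oral olaparib 200 mg twice daily, in 21-day cycles. DLTs were recorded in cycle 1, a window extendable up to 2 weeks after drug-related delays; DLT-evaluable patients received >75% of planned doses. AEs were graded by CTCAE v4.03 via examination, vital signs and laboratory tests.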

[3] = test system: PARP inhibitor-resistant ovarian cancer; conditions: adavosertib monotherapy arm; cited from earlier work
[4] = Plasma pharmacokinetics of adavosertib and olaparib, part A; format: in vivo, human
[5] = in combination with olaparib, cohort 4.2
[6] = in combination with olaparib, cohort 7.4
[7] = with adavosertib 175 mg bid vs olaparib alone

SMILES: C=CCn1c(=O)c2cnc(Nc3ccc(N4CCN(C)CC4)cc3)nc2n1-c1cccc(C(C)(C)O)n1 [adavosertib]
- Target adavosertib plasma concentration range for cell kill activity (cell kill activity): 0.5 to 1 µM
- AEs leading to dose reductions of adavosertib [1]: one
- AEs leading to interruptions of adavosertib [1]: three
- Patients with an AE leading to dose reduction of adavosertib ([2]; cohort 4.2, five patients): 35.7%
- Patients with an AE leading to dose interruption of adavosertib ([2]; cohort 4.2, seven patients): 50.0%
- Patients with an AE leading to dose interruption of adavosertib ([2]; cohort 7.4, five patients): 38.5%
- Patients with an AE leading to dose reduction of adavosertib ([2]; cohort 7.4, three patients): 23.1%
- MTD for adavosertib bid ([2]; days 1–3, 8–10/21-day cycle, plus continuous olaparib 200 mg bid (cohort 4.2)): 175 mg
- Anemia causally related to adavosertib [2, 5]: 35.7%
- Decreased appetite causally related to adavosertib [2, 5]: 50.0%
- Diarrhea causally related to adavosertib [2, 5]: 50.0%
- Fatigue causally related to adavosertib [2, 5]: 64.3%
- Nausea causally related to adavosertib [2, 5]: 50.0%
- Patients with AEs causally related to adavosertib [2, 5]: 85.7%
- Patients with serious AEs causally related to adavosertib ([2]; in combination with olaparib, cohort 4.2, three patients): 21.4%
- Anemia causally related to adavosertib [2, 6]: 38.5%
- Decreased appetite causally related to adavosertib [2, 6]: 30.8%
- Diarrhea causally related to adavosertib [2, 6]: 38.5%
- Fatigue causally related to adavosertib [2, 6]: 15.4%
- Nausea causally related to adavosertib [2, 6]: 23.1%
- Patients with AEs causally related to adavosertib [2, 6]: 92.3%
- Patients with serious AEs causally related to adavosertib ([2]; in combination with olaparib, cohort 7.4, one patient (dizziness)): 7.7%
- Patients with CTCAE grade ≥ 3 events causally related to adavosertib ([2]; in combination with olaparib, part A overall, 52 patients): 43.7%
- AEs with an outcome of death considered causally related to adavosertib ([2]; part A overall, sepsis, not a result of a DLT): one
- Clinical benefit rate [3]: 63%

SMILES: O=C(c1cc(Cc2n[nH]c(=O)c3ccccc23)ccc1F)N1CCN(C(=O)C2CC2)CC1 [olaparib, reference compound]
- AEs leading to interruptions of olaparib [1]: five
- Patients with an AE leading to dose interruption of olaparib ([2]; cohort 4.2, nine patients): 64.3%
- Patients with an AE leading to dose reduction of olaparib ([2]; cohort 4.2, three patients): 21.4%
- Patients with an AE leading to dose interruption of olaparib ([2]; cohort 7.4, eight patients): 61.5%
- Patients with an AE leading to dose reduction of olaparib ([2]; cohort 7.4, three patients): 23.1%
- Ratio of olaparib plus adavosertib to olaparib alone for AUC0–10 and/or Cmax ([4]; in some patients (high outliers)): exceeded 2
- Difference between exposure to olaparib in the presence of adavosertib and to olaparib alone ([4]; part A): no statistically significant difference
- Olaparib Cmin,ss compared with the IC95 in preclinical studies ([4]; part A, Supplementary Fig. 3): comparable
- Increase in olaparib AUC0–10 [4, 7]: 33%
- Increase in olaparib Cmax [4, 7]: 18%
